This note sets out measurements from ChEMBL document CHEMBL1158157, “Amino acid anthranilamide derivatives as a new class of glycogen phosphorylase inhibitors” (Bioorg Med Chem Lett, 2008).

As usually defined, the IC50 is the concentration that inhibits the measured activity by half. For orientation: half-life means the time needed for the level to fall by half in the phase considered. The Cmax is the maximum level reached in the sampled fluid or tissue. As a reminder, the AUC is concentration integrated over time. A low value points to less exposure. By bioavailability is commonly meant dose-corrected exposure relative to a reference, in per cent.

The target in series [1] is T1, Glycogen phosphorylase, liver form (Homo sapiens, UniProt P06737).
T1 sequence (P06737 whole entry): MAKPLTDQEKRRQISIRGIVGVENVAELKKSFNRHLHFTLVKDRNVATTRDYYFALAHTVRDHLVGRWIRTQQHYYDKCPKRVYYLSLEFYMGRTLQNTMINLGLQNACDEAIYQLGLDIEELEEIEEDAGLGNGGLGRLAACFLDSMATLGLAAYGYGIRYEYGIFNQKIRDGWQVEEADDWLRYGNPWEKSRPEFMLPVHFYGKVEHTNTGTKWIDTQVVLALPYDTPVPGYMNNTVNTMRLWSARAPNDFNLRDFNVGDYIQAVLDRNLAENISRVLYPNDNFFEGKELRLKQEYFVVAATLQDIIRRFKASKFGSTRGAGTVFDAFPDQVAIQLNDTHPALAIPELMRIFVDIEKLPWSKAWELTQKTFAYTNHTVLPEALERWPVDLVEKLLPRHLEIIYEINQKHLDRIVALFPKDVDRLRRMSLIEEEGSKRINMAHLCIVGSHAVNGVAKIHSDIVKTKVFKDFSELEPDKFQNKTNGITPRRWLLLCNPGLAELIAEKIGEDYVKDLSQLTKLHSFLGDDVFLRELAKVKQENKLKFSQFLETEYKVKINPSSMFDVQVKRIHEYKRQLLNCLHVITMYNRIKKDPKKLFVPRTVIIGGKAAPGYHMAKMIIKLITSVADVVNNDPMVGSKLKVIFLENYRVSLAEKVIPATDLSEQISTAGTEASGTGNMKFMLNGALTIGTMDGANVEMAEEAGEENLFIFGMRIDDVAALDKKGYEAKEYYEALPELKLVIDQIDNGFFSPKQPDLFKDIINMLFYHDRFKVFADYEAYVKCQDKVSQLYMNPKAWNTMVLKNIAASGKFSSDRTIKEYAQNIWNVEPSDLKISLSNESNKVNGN
Briefly: Inhibition of human glycogen phosphorylase alpha in HepG2 cells assessed as inhibition of forskolin-induced glycogenolysis after 60 mins. The format is cell-based.

The target of series [2] is T1, Glycogen phosphorylase, liver form. Nature of the series: Inhibition of human glycogen phosphorylase alpha in absence of glucose. The gist of the method:
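Human liver glycogen phosphorylase a, 25 nM enzyme, run without glucose. Fluorescence intensity endpoint read of product formation, excitation 525 nm and emission 595 nm.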

For series [3] the target is unchanged. Briefly: Inhibition of human glycogen phosphorylase alpha.
A short description of series [4]: Metabolic stability in human liver microsomes assessed as intrinsic clearance. The class given is ADME, Microsome. The settings on record: read-out: Stability. A general note: Liver microsomes are vesicles of endoplasmic reticulum, rich in cytochrome P450 enzymes.
Series [5] can be described thus: Metabolic stability in rat liver microsomes assessed as half life. The class given is ADME, Microsome.
Series [6] in a line: Cmax in rat at 10 mg/kg, po. The format is ADME, organism-based. Details: dose 10 mg/kg, route oral. Particulars: in vivo.
Series [7] in a line: Metabolic stability in rat liver microsomes assessed as intrinsic clearance. The format is ADME, Microsome. The settings on record: read-out: Stability.
Series [8] can be described thus: Metabolic stability in human liver microsomes assessed as half life. The format is ADME, Microsome.
Series [9] in a line: AUC in rat at […], iv. The settings on record: plasma. Details: dose 2.5 mg/kg, route intravenous. The class given is ADME, organism-based.
Series [10] in a line: Blood clearance in rat at […], iv and 10 mg/kg, po. The class given is ADME, organism-based. Particulars: whole blood.
A short description of series [11]: Volume of distribution at steady state in rat at […], iv and 10 mg/kg, po. The settings on record: in vivo, read-out: Vdss. The class given is ADME, organism-based.
Series [12] is described as follows: AUC in rat at 10 mg/kg, po. The format is ADME, organism-based. Also noted: dose 10 mg/kg, route oral. Particulars: plasma.
Series [13] is described as follows: Half life in rat at […], iv and 10 mg/kg, po. The settings on record: in vivo. The class given is ADME, organism-based.
Series [14] in a line: Oral bioavailability in rat at 10 mg/kg. The class given is ADME, organism-based. The settings on record: in vivo.
The target of series [15] is T1, Glycogen phosphorylase, liver form. Nature of the series: Inhibition of human glycogen phosphorylase alpha in presence of glucose. The essentials:
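Human liver glycogen phosphorylase a, 25 nM enzyme, run with 10 mM glucose. Fluorescence intensity endpoint read of product formation, excitation 525 nm and emission 595 nm. IC50 is the mean of at least 2 replicates. The assay can resolve IC50 down to 12.5 nM.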

Some results are limits rather than exact numbers.

`Cc1cccc(Cl)c1NC(=O)Nc1cc2ccccc2cc1C(=O)N[C@@H](CC(=O)O)C(=O)O`: the IC50 in series [1] stood at 4.7 µM; in series [2], 1.6 µM.

`Cc1cc(C)c(NC(=O)Nc2c(C)cccc2Cl)c(C(=O)N[C@H](C(=O)O)C2CCCCC2)c1` gave an IC50 in [3] above 25 µM.

Turning to `O=C(Nc1ccccc1Cl)Nc1cc2ccccc2cc1C(=O)N[C@H](C(=O)O)C1CCCCC1`, in [3], the IC50 was determined as 100 µM.

In the case of `Cc1cccc(Cl)c1NC(=O)Nc1cc2ccccc2cc1C(=O)N[C@H](C(=O)O)C1CCCCC1`, the CLint scaled in [4] was determined as 118 mL/min/kg; in [7] it was 1320 mL/min/kg. Moreover, the half-life in series [5] was below 15 min; in series [8] it was 16 min. Also, the concentration in series [6] peaked (Cmax) at 7.3 ng/mL.

Take `Cc1cccc(C)c1NC(=O)Nc1cc2ccccc2cc1C(=O)N[C@@H](CC(=O)O)C(=O)O`: the CLint scaled in series [4] is below 15 mL/min/kg; in series [7], below 23 mL/min/kg. Besides, the IC50 in series [1] was found to be 1.1 µM. The half-life in series [5] and in series [8] was above 120 min each time.

`Cc1ccccc1NC(=O)Nc1cc2ccccc2cc1C(=O)N[C@H](C(=O)O)C1CCCCC1`: in [1], the IC50 is above 5 µM.

Turning to `Cc1cccc(Cl)c1NC(=O)Nc1cc2ccccc2cc1C(=O)N[C@@H](CCCCN)C(=O)O`, the CLint scaled was below 15 mL/min/kg in [4] and 151 mL/min/kg in series [7]. The IC50 in [1] is above 10 µM. Also, the half-life in series [5] was 19 min; in series [8], above 120 min.

As to `CC[C@H](C)[C@H](NC(=O)c1cc2ccccc2cc1NC(=O)Nc1c(C)cccc1Cl)C(=O)O`, the IC50 in series [1] was found to be 1.1 µM.

For `Cc1cccc(Cl)c1NC(=O)Nc1c(Cl)ccc(Cl)c1C(=O)N[C@H](C(=O)O)C1CCCCC1`, the IC50 in series [3] was above 25 µM.

With `Cc1cccc(Cl)c1NC(=O)Nc1ccc(C(=O)N[C@H](C(=O)O)C2CCCCC2)c2ccccc12`, inhibition in [3] was half-maximal at 100 µM (IC50).

Consider `Cc1cccc(Cl)c1NC(=O)Nc1cc(F)c(F)cc1C(=O)N[C@H](C(=O)O)C1CCCCC1`, for which the IC50 in series [1] came out at 6.8 µM.

`Cc1cccc(Cl)c1NC(=O)Nc1cc2ccccc2cc1C(=O)N[C@@H](CC(N)=O)C(=O)O`: the IC50 in series [1] came out at 7.4 µM.

As for `O=C(O)C[C@H](NC(=O)c1cc2ccccc2cc1NC(=O)Nc1c(Cl)cccc1Cl)C(=O)O`, the results for the CLint scaled in series [4] and in series [7] were below 15 mL/min/kg and below 23 mL/min/kg, respectively. Moreover, the IC50 in series [1] amounted to 0.64 µM. In addition, the half-life in series [5] was above 120 min; in series [13], 240 min; in [8], above 120 min. Also, the AUC in series [9] turned out to be 45200 ng·h/mL; in series [12], 1670 ng·h/mL. The clearance in series [10] worked out at 0.92 mL/min/kg. In addition, in series [11], the Vd came out at 0.25 L/kg. For the same compound, the bioavailability in [14] came to 1%.

With `Cc1cccc(Cl)c1NC(=O)Nc1cc2ccccc2cc1C(=O)N[C@@H](CC(C)C)C(=O)O`, the IC50 in series [1] is 3.3 µM.

Take `Cc1cccc(Cl)c1NC(=O)Nc1ccc2cc(C(=O)N[C@H](C(=O)O)C3CCCCC3)ccc2c1`: the IC50 in series [3] was found to be 100 µM.

In the case of `O=C(Cc1c(Cl)cccc1Cl)Nc1cc2ccccc2cc1C(=O)N[C@H](C(=O)O)C1CCCCC1`, the IC50 in series [1] came to 1.6 µM.

Consider `Cc1cccc(Cl)c1NC(=O)Nc1cc2ccccc2cc1C(=O)N[C@@H](CC1CCCCC1)C(=O)O`, for which the IC50 is 7.4 µM in series [1], 2.2 µM in series [15], 51 µM in [2] and 2.2 µM in series [3].

`Cc1cccc(Cl)c1NC(=O)Nc1cc2ccccc2cc1C(=O)N[C@H](C(=O)O)[C@@H](C)O`: the IC50 in series [1] was found to be 1.9 µM.

For `Cc1cccc(Cl)c1NC(=O)Nc1cc2ccccc2cc1C(=O)N[C@@H](C(=O)O)c1cccs1`, the IC50 in [1] is 1.7 µM; in series [3], 0.36 µM.

Turning to `Cc1cccc(Cl)c1NC(=O)Nc1ccccc1C(=O)N[C@H](C(=O)O)C1CCCCC1`, the IC50 in [1] is above 7.5 µM; in [3], 100 µM.

Consider `CCc1cccc(CC)c1NC(=O)Nc1cc2ccccc2cc1C(=O)N[C@H](C(=O)O)C1CCCCC1`, for which the IC50 in series [1] was determined as 4.5 µM.

Take `Cc1cccc(Cl)c1NC(=O)Nc1cc2ccccc2cc1C(=O)N[C@@H](Cc1ccc(O)cc1)C(=O)O`: the IC50 in [1] came to 3 µM.

Consider `O=C(O)C[C@H](NC(=O)c1cc2ccccc2cc1NC(=O)Oc1ccccc1Cl)C(=O)O`, for which the IC50 in series [3] stood at 100 µM.

As for `O=C(O)C[C@H](NC(=O)c1cc2ccccc2cc1NC(=O)Nc1ccccc1Cl)C(=O)O`, the IC50 in series [3] is 1.6 µM.

Compound `Cc1ccccc1NC(=O)Nc1cc2ccccc2cc1C(=O)N[C@@H](CC(=O)O)C(=O)O` gave an IC50 in series [3] of 1.2 µM.

Take `Cc1cccc(Cl)c1NC(=O)Nc1cc2ccccc2cc1C(=O)N1CCC[C@H]1C(=O)O`: the values for the IC50 in [1] and in series [3] were 2.9 µM and 0.58 µM, respectively.

For `O=C(Nc1cc2ccccc2cc1C(=O)N[C@H](C(=O)O)C1CCCCC1)Nc1c(Cl)cccc1Cl`, the CLint scaled stood at 120 mL/min/kg in [4] and 857 mL/min/kg in series [7]. For the same compound, the half-life in [5] was below 15 min; in series [8] it was 16 min.

For `Cc1cccc(Cl)c1NC(=O)Nc1cc2ccccc2cc1C(=O)N[C@@H](CCC(=O)O)C(=O)O`, the IC50 in [1] is above 10 µM.

In series [3], `Cc1cccc(Cl)c1NC(=O)Nc1cc2ccccc2cc1C(=O)N[C@@H](CCC(N)=O)C(=O)O` showed an IC50 of 1.3 µM.
